The record followed here is PubChem BioAssay.

Active and inactive are the calls of the source.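 Rule for the calls, unless noted: active = a full or partial loss of lipid-probe fluorescence in the fish gall bladder, intestine or both, judged by eye; inactive = no fluorescence loss, or compound toxic to the fish.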

A short description of test [1]: inhibitors of TNFa-induced NFkB p65 translocation, primary screen, imaging, HUVEC, MLSMR starter and 10KST1 sets (AID 438;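 active = inhibition above 20% together with a positive visual image hit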;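 note: compound added about 3h40 before a 20 min TNFalpha stimulation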;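 for inhibition: signal is the nuclear over cytoplasmic p65 intensity ratio per well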). The note with it: HUVEC TNFa-induced p65 nuclear translocation; cell count: measured here: nuclei count (cytotoxicity indicator), at 2.08 µM; inhibition: at 2 µM, stronger effect = higher value, 0% TNFa-plus-vehicle, 100% no-TNFa wells.
Test [2] can be described thus: inhibitors of E-selectin induction by TNFa, primary screen, imaging, HUVEC, immunofluorescence, MLSMR starter and 10KST1 sets (AID 487;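 active = visually confirmed hit in the image check and inhibition above 20%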;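 for inhibition: signal is fraction of cell area covered by stained E-selectin grains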;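 for nuclei count: 100% = median nuclei count of all wells on the same plate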). The note with it: HUVEC TNFalpha-induced E-selectin immunofluorescence imaging, at 2 µM; inhibition: stronger effect = higher value; nuclei count: measured here: cell number, toxicity.
A short description of test [3]: DUSP6 inhibitors restoring Erk phosphorylation by chemical complementation, primary imaging in DUSP6-transfected HeLa (AID 609;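 active = compounds giving at least 50% inhibition in the cell-based MKP-3 phosphatase rescue imaging test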;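 for inhibition: phospho-Erk level distribution per well compared with pooled transfected vehicle control wells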). To be noted: HeLa MKP-3 transfected, phospho-Erk imaging KS statistic, at 10 µM, cells stimulated with TPA for 15 min.
The target in test [4] is Dual specificity protein phosphatase 6 (Homo sapiens) (UniProt Q16828). The description is as above. The note with it: HeLa MKP-3 transfected, phospho-Erk imaging KS statistic; at 10 µM; stronger effect = higher value; cells stimulated with TPA for 15 min.
Chain of Dual specificity protein phosphatase 6 (Homo sapiens) (Q16828 whole entry, looked up): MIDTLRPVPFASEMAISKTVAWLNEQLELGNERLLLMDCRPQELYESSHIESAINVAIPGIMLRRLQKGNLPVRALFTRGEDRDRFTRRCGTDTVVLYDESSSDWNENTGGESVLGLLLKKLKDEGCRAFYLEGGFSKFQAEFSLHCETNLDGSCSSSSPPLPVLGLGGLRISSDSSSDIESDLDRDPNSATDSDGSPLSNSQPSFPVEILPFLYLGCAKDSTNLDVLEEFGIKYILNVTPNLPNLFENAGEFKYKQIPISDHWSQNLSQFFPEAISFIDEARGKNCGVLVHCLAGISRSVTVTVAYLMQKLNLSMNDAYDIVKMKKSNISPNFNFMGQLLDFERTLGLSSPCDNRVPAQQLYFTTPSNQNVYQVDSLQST
The target of test [5] is Voltage-gated potassium channel subunit beta-2 (Rattus norvegicus) (UniProt P62483). The experiment in a line: KvBeta enzyme negative modulators, primary screen, biochemical, NADPH fluorescence (AID 622;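 active = fluorescence slope higher than the sample average by over 3 SD, cut at about -0.22 in these data, passing the limit was not always enough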;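 note: slope of raw intensity against log time taken from 70 to 1610 s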). To be noted: recombinant KvBeta, 4-cyanobenzaldehyde reduction, at 10 µM, stronger effect = higher value.
Chain of Voltage-gated potassium channel subunit beta-2 (Rattus norvegicus) (P62483 whole entry, looked up): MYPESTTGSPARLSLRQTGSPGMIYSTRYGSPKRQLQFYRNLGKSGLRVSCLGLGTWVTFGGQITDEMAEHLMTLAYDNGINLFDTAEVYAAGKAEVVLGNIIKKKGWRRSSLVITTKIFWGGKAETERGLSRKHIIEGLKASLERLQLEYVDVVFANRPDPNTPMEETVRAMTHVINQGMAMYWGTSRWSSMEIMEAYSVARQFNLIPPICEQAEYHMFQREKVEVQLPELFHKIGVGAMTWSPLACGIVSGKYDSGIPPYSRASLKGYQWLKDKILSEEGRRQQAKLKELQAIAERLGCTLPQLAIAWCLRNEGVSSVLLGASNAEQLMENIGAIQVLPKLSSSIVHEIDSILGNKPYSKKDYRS
The target is the same in test [6]. The experiment in a line: KvBeta positive modulators, primary screen, biochemical, NADPH fluorescence (AID 623;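 active = NADPH fluorescence slope more negative than the mean of all samples by about 3 SD, 99.7% confidence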;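 note: fluorescence intensity change per second fitted from 20 to 320 s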). The note with it: Recombinant KvBeta, NADPH fluorescence decrease slope, 10 min; at 10 µM; stronger effect = lower value.
Test [7] has as its target Alpha-2C adrenergic receptor (Homo sapiens) (UniProt P18825). The experiment in a line: modulators of alpha2C/GIRK thallium flux, primary screen, cell-based, HEK293 alpha2C/GIRK1/2 (AID 624;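 active = fluorescence slope after compound addition differing from the mean of all screened samples at 99.7% confidence, in either direction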;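 note: slope of fluorescence ratio to pre-addition baseline per second over 15 to 24 s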). The note with it: thallium flux BTC fluorescence, at 10 µM, actives lie on both sides.
The nature of test [8]: inhibitors of larval lipid processing in zebrafish, primary screen, whole organism, PED6 fluorescence, gall bladder and intestine (AID 686).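 Note: larvae 5 to 7 days old with five fish per well; signal comes from phospholipase A2 cleavage of quenched PED6 carried via bile; overnight exposure to compound and PED6 before scoring.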 The note with it: Zebrafish larvae PED6 lipid processing, fluorescence scoring; screened at 20 µM (by protocol). An outline of the steps: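 system = live zebrafish larvae aged 5-7 days, whole organism | probe or stimulus = ingested quenched lipid PED6 at 100 nM | doses = 20 µM single dose | timing = overnight exposure | detection = fluorescence microscopy with visual scoring of gall bladder and intestine | read-out = visual per-well fluorescence inhibition score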

Test [9] is described as follows: inhibitors of Chlamydomonas gravitaxis, primary screen, whole organism, Chlamydomonas reinhardtii, WT vs cilia-less mutant, absorbance, 96-well (AID 463189;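 active = inhibition at or above 50% relative to wild type and mutant plate controls; inactive = inhibition below 50%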;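 note: 0% = wild type cc124 cells in DMSO and 100% = ciliumless bld1 mutant cells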). To be noted: OD600 absorbance, 2 days, at 10 µM, stronger effect = higher value.
The mark [10] stands for this setting: measured here: cell density z-score.
Setting [11] is: measured here: nuclear c-Myc green intensity z-score.
Where [12] appears, read: measured here: nuclear pErk red intensity z-score, stronger effect = higher value.

Chain of Alpha-2C adrenergic receptor (Homo sapiens) (P18825 whole entry, looked up): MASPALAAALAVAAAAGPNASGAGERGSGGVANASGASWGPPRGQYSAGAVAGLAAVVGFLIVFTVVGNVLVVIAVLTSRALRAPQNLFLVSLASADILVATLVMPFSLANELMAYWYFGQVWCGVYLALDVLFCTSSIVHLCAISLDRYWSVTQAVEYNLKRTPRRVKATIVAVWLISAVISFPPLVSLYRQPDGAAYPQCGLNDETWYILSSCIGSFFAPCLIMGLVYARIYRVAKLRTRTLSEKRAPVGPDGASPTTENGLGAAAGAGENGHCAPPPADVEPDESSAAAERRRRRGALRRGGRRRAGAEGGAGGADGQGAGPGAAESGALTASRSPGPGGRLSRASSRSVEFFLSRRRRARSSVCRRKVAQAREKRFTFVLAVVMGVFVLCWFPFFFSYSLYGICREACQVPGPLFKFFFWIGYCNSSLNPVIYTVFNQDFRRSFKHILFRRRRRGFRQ

Usually inhibition stands for the drop in the measured response relative to a control, in per cent. On to `O=c1[nH]c(CN2CCCCC2)nc2c1C1(CCCC1)Cc1ccccc1-2`, for which the cell count in test [1] worked out at 414. In addition, the inhibition in test [1] was -0.5% (inactive); in test [2], -29.1% (inactive); in test [4], -1.12% (inactive); in test [9], -2.89% (inactive). The compound further gave a nuclei count in test [2] of 101%. Also, the z-score in [3] (setting [10]) was 0.73; in [3] (setting [11]), -0.701; in test [3] (setting [12]), -0.0539. Besides, the fluorescence slope in test [5] was -0.233 (inactive). Also, the NADPH fluorescence slope in [6] is -8.8e-06 (inactive). Besides, the slope in [7] is 0.00603 (inactive). The outcome in test [8] was inactive.
As to `Cn1c2c(c(=O)n(C)c1=O)C(NC(=O)c1cccs1)(C(F)(F)F)C(=O)N2` (centres undefined), the cell count in test [1] turned out to be 497. The inhibition was 3.5% (inactive) in test [1], -80.8% (inactive) in test [2], 8.76% (inactive) in test [4] and 24.7% (inactive) in test [9]. In test [2], this compound displayed a nuclei count of 147%. The z-score in test [3] (setting [10]) was 1.78; in test [3] (setting [11]), -0.706; in test [3] (setting [12]), -0.81. In test [5], the fluorescence slope was -0.537 (inactive). The NADPH fluorescence slope in test [6] was -9.1e-06 (inactive). The slope in test [7] is 0.00621 (inactive). In addition, in test [8], the compound was classed as inactive.
As to `COc1cc(C2C(C#N)=C(N)Oc3cc(C)n(Cc4ccccn4)c(=O)c32)cc2c1OCO2` (centres undefined), the cell count in [1] amounted to 433. For the same compound, the inhibition in test [1] was 6.2% (inactive); in test [2] it was -56.2% (inactive); in [4], 11.4% (inactive); in test [9] it was -11.1% (inactive). Also, in [2], the nuclei count worked out at 88.8%. In addition, the z-score in [3] (setting [10]) is -2.67; in test [3] (setting [11]) it was -0.393; in test [3] (setting [12]), 1.97. Further, the fluorescence slope in test [5] is -0.442 (inactive). Moreover, the NADPH fluorescence slope in [6] was -1.2e-05 (inactive). Further, in test [7], the slope was 0.00753 (inactive). Moreover, the outcome in test [8] was inactive.
In the case of `COc1nc(NS(=O)(=O)c2ccc(C)cc2)nc(C)c1Cl`, the cell count in [1] came to 718. Further, the inhibition in [1] is 3.9% (inactive); in test [2], -62.9% (inactive); in test [4], 1.48% (inactive); in test [9] it was -6.39% (inactive). The nuclei count in [2] was found to be 170%. Besides, the values for the z-score in [3] (setting [10]), in [3] (setting [11]) and in test [3] (setting [12]) were -1.13, 1.46 and -0.341, respectively. For the same compound, the fluorescence slope in [5] was -0.346 (inactive). Moreover, in [6], the NADPH fluorescence slope was -3.1e-05 (inactive). Further, the slope in test [7] is 0.00526 (inactive). In test [8], the call was inactive.
As for `COc1ccc(/C(O)=C2\C(=O)C(=O)N(CCN3CCOCC3)C2c2ccccc2OC)cc1` (centres undefined), the cell count in test [1] is 562. Further, the inhibition in test [1] is -10.5% (inactive); in [2] it was -38.1% (inactive); in [4], -7.86% (inactive); in [9], -2.72% (inactive). Also, the nuclei count in test [2] turned out to be 164%. For the same compound, the z-score is 1.03 in [3] (setting [10]), -1.74 in test [3] (setting [11]) and 0.476 in [3] (setting [12]). Further, the fluorescence slope in test [5] was -0.486 (inactive). Further, in test [6], the NADPH fluorescence slope is -2.2e-05 (inactive). Besides, the slope in test [7] is 0.00695 (inactive). In addition, the compound was classed as inactive in test [8].
In the case of `Cc1cc(OCCN2CCOCC2)nc2ccccc12`, the cell count in test [1] was determined as 358. Further, the inhibition in test [1] is -29.5% (inactive); in test [2], -231% (inactive); in [4] it was -10.5% (inactive); in test [9], 22.7% (inactive). For the same compound, the nuclei count in [2] turned out to be 135%. Besides, the z-score was 0.234 in test [3] (setting [10]), -1.97 in test [3] (setting [11]) and -1.2 in [3] (setting [12]). In addition, in test [5], the fluorescence slope is -0.431 (inactive). Besides, the NADPH fluorescence slope in test [6] is -9.4e-05 (inactive). Also, the slope in [7] was 0.00613 (inactive). Further, the call in test [8] was inactive.
As to `CCCC1C2C(=O)N(c3ccccc3OC)C(=O)C2ON1c1ccccc1` (centres undefined), in test [1], the cell count was 329. For the same compound, the inhibition in [1] is -20.4% (inactive); in test [2], -107% (inactive); in test [4], 11.3% (inactive); in test [9], 32.4% (inactive). Moreover, the nuclei count in test [2] was 93.8%. Also, the z-score in [3] (setting [10]) was found to be 1.11; in test [3] (setting [11]), 1.02; in test [3] (setting [12]) it was 0.149. In addition, the fluorescence slope in test [5] was -0.536 (inactive). Also, the NADPH fluorescence slope in [6] was -2.6e-05 (inactive). Besides, the slope in test [7] is 0.00508 (inactive). In [8], the compound was classed as inactive.
As for `c1ccc(-c2nn3c(C4CCCCC4)nnc3s2)cc1`, the cell count in [1] worked out at 527. The inhibition is -1.4% (inactive) in test [1], -81.3% (inactive) in test [2], -18.6% (inactive) in test [4] and 6.49% (inactive) in [9]. This compound also gave a nuclei count in test [2] of 142%. The values for the z-score in test [3] (setting [10]), in [3] (setting [11]) and in [3] (setting [12]) were -0.66, 0.347 and 1.15, respectively. Also, the fluorescence slope in test [5] was -0.435 (inactive). The NADPH fluorescence slope in test [6] was -8.4e-05 (inactive). The slope in [7] is 0.00411 (inactive). The outcome in test [8] was inactive.
As for `CC(C)Cc1nc(N2CCOCC2)c(C#N)c2c1CCC2`, the cell count in test [1] came out at 488. Further, the inhibition in test [1] was 3.3% (inactive); in test [2], -87.5% (inactive); in test [4], -5.26% (inactive); in test [9], -5.18% (inactive). In [2], this compound yielded a nuclei count of 114%. Moreover, the z-score in test [3] (setting [10]) was -1.23; in test [3] (setting [11]) it was 0.0175; in [3] (setting [12]), 0.0727. Moreover, the fluorescence slope in test [5] was -0.511 (inactive). Further, the NADPH fluorescence slope in test [6] is -1.9e-05 (inactive). Also, in test [7], the slope is 0.00512 (inactive). Besides, the outcome in test [8] was “inactive; toxic”.
As to `CCOC(=O)CNS(=O)(=O)c1cc(-c2nn(C)c(=O)c3ccccc23)ccc1C`, the cell count in test [1] came to 560. Further, the inhibition was -1.9% (inactive) in [1], 45.7% (inactive) in test [2], 8.76% (inactive) in [4] and -1.44% (inactive) in [9]. In addition, in test [2], the nuclei count is 144%. Also, the figures for the z-score in [3] (setting [10]), in test [3] (setting [11]) and in test [3] (setting [12]) were 1.99, -1.09 and -0.809, respectively. The fluorescence slope in test [5] was -0.385 (inactive). For the same compound, the NADPH fluorescence slope in test [6] was -1.9e-05 (inactive). Moreover, in test [7], the slope was 0.00449 (inactive). Also, the call in test [8] was inactive.
With `CSc1nc(N)nc(SCC(=O)OC(C)C)c1C#N`, in [1], the cell count was 394. For the same compound, the inhibition was -11.8% (inactive) in [1], -26.4% (inactive) in test [2], 0.671% (inactive) in test [4] and 72.2% (active) in test [9]. In addition, in [2], the nuclei count stood at 76.9%. Besides, the z-score in [3] (setting [10]) was -1.22; in test [3] (setting [11]) it was -0.698; in test [3] (setting [12]), -1.26. Besides, the fluorescence slope in test [5] is -0.371 (inactive). Moreover, the NADPH fluorescence slope in [6] was 5e-05 (inactive). The slope in test [7] is 0.00629 (inactive). Besides, the outcome in test [8] was inactive.
In the case of `Cc1cccc(Nc2ncnc3ccccc23)c1`, the cell count in [1] was 458. In addition, the inhibition in test [1] is -5.2% (inactive); in test [2], -1% (inactive); in [4], 18.2% (inactive); in test [9], 2.93% (inactive). This compound also gave a nuclei count in [2] of 123%. Also, the values for the z-score in [3] (setting [10]), in test [3] (setting [11]) and in [3] (setting [12]) were -0.619, 0.167 and -0.509, respectively. In test [5], the fluorescence slope was -0.519 (inactive). Further, the NADPH fluorescence slope in [6] was -6.7e-05 (inactive). Moreover, the slope in test [7] is 0.00506 (inactive). Moreover, the outcome in [8] was inactive.
`COc1ccc(NC(=O)C2CSC3c4ccccc4C(=O)N23)cc1` (centres undefined): in test [1], the cell count came to 376. Moreover, the inhibition in test [1] is 0.6% (inactive); in [2] it was -32.1% (inactive); in [4], -1.12% (inactive); in test [9], 127% (active). Moreover, in [2], the nuclei count stood at 112%. Besides, the z-score is -0.228 in test [3] (setting [10]), 0.485 in test [3] (setting [11]) and -1.59 in test [3] (setting [12]). The fluorescence slope in test [5] is -0.355 (inactive). Besides, the NADPH fluorescence slope in [6] is 2.4e-05 (inactive). Besides, the slope in test [7] is 0.00604 (inactive). In test [8], the outcome was inactive.
